The values that follow come from ChEMBL document CHEMBL1157985, “Antiplasmodial and cytotoxic activity of natural bisbenzylisoquinoline alkaloids” (J Nat Prod, 1999).

By IC50 is commonly meant the concentration that gives 50% inhibition. High values mean weaker potency, low ones greater potency.

SMILES strings stand for the structures. Bounds are passed on as bounds.

Assay [1] has as its system Plasmodium falciparum. Briefly: Antiplasmodial activity against chloroquine-sensitive Plasmodium falciparum D6 infected human erythrocytes as [3H]hypoxanthine uptake after 24 hrs. Type of assay: functional, organism-based. In outline:
(§1)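 P. falciparum (D6, W2) cultured in type A+ human erythrocytes, RPMI-1640 with NaHCO3, HEPES and 10% heat-inactivated human plasma, 37 °C under 5% O2/5% CO2/90% N2. Infected red cells at 0.5-1.0% parasitemia, 1.0% hematocrit exposed to compound, duplicate seven-point series, 24 h; then 0.5 μCi [3H]hypoxanthine per well for 18 h more. Filter harvest, scintillation counting; IC50 by nonlinear regression versus zero-drug controls.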

In another assay the test system is KB. Briefly: Cytotoxicity against human KB cells after 72 hrs by SRB assay. Type of assay: functional. Conditions: read-out: ED50 (the source's name). A digest of the protocol:
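KB-3 cells grown in DMEM with 10% FBS at 37 °C and 5% CO₂ to 60–70% confluence, then used 1 day after a medium change. Samples were dissolved in DMSO and serially diluted in 10% aqueous DMSO. 5×10⁴ cells were exposed for 72 h at 37 °C, then TCA-fixed, stained with 0.4% SRB and read at 515 nm. Zero-day control was subtracted and values expressed relative to solvent control; ED50 by nonlinear regression.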
(In general: In SRB staining, fixed cells bind dye roughly in proportion to their protein.)

Assay [2] can be described thus: Selectivity index, ratio of ED50 for human KB cells to IC50 for chloroquine-resistant Plasmodium falciparum W2. Type of assay: functional.
A short description of assay [3]: Selectivity index, ratio of ED50 for human KB cells to IC50 for […] Plasmodium falciparum D6. In kind it is functional.
The test system of assay [4] is Plasmodium falciparum. Nature of the assay: Antiplasmodial activity against chloroquine-resistant Plasmodium falciparum W2 infected human erythrocytes as [3H]hypoxanthine uptake after 24 hrs. In kind it is functional, organism-based. A digest of the protocol:
as §1

Consider `COc1cc2c3cc1Oc1cc(ccc1O)C[C@H]1c4c(cc(OC)c(c4O)OCc4ccc(cc4)CC3NCC2)CCN1C` (stereo not given in full), for which the IC50 amounted to 348 nM in the assay on Plasmodium falciparum [1] and 199 nM in the assay on Plasmodium falciparum [4]. Further, the EC50 in the assay on KB turned out to be 8580 nM. The “Selectivity Index” value is recorded as 43.2 in assay [2] and 24.6 in assay [3].

As to `COc1ccc2cc1Oc1cc3c(cc1OC)CCN[C@@H]3Cc1ccc(cc1)Oc1c3c(cc4c1[C@@H](C2)N(C)CC4)OCO3`, the IC50 is 530 nM with Plasmodium falciparum [1] and 676 nM with Plasmodium falciparum [4]. For the same molecule, the EC50 with KB worked out at 14400 nM. Further, the figures for the “Selectivity Index” value in assay [2] and in assay [3] were 21.2 and 27.1, respectively.

For `COc1cc2c3cc1Oc1c(OC)c(OC)cc4c1[C@H](Cc1ccc(cc1)Oc1cc(ccc1O)C[C@@H]3N(C)CC2)N(C)CC4`, the figures for the IC50 with Plasmodium falciparum [1] and with Plasmodium falciparum [4] were 42 nM and 67 nM, respectively. The EC50 with KB turned out to be 15000 nM. For the same molecule, the “Selectivity Index” value in assay [2] came out at 220; in assay [3], 350.

`COc1ccc2cc1Oc1ccc(cc1)C[C@@H]1c3c(cc(OC)c(O)c3Oc3cc4c(cc3OC)CCN[C@@H]4C2)CCN1C`: the 50% inhibitory concentration (IC50) with Plasmodium falciparum [1] is 106 nM; with Plasmodium falciparum [4], 375 nM. Further, the EC50 in the assay on KB is 9800 nM. Moreover, the “Selectivity Index” value in assay [2] came out at 26; in assay [3] it was 92.

In the case of `COc1ccc2cc1Oc1ccc(cc1)C[C@H]1c3c(cc(OC)c(OC)c3Oc3c4c(cc(OC)c3OC)[C@H](C2)N(C)CC4)CCN1C`, the figures for the IC50 in the assay with Plasmodium falciparum [1] and in the assay on Plasmodium falciparum [4] were 224 nM and 110 nM, respectively. For the same molecule, in the assay with KB, the EC50 amounted to 8400 nM. The “Selectivity Index” value was 76.4 in assay [2] and 37.7 in assay [3].

As for `COc1cc2c3cc1Oc1c(O)c(OC)cc4c1[C@@H](Cc1ccc(O)c(c1)Oc1ccc(cc1)C[C@@H]3N(C)CC2)N(C)CC4` [OBAMEGINE], the IC50 with Plasmodium falciparum [1] was found to be 354 nM; in the assay with Plasmodium falciparum [4] it was 825 nM. Further, the EC50 in the assay on KB was 14100 nM. Besides, the “Selectivity Index” value worked out at 17 in assay [2] and 40 in assay [3].

In the case of `COc1ccc2cc1Oc1ccc(cc1)C[C@H]1c3c(cc(O)c(OC)c3Oc3cc4c(cc3OC)CCN(C)[C@@H]4C2)CCN1C`, the IC50 is 214 nM in the assay with Plasmodium falciparum [1] and 510 nM in the assay with Plasmodium falciparum [4]. Further, in the assay on KB, the EC50 amounted to 10500 nM. Also, the entries for the “Selectivity Index” value in assay [2] and in assay [3] were 21 and 49, respectively.

As for `COc1ccc2cc1Oc1cc3c(cc1OC)CCN=C3Cc1ccc(cc1)COc1c(OC)cc3c(c1O)[C@H](C2)N(C)CC3`, the IC50 in the assay with Plasmodium falciparum [1] worked out at 346 nM; in the assay on Plasmodium falciparum [4], 169 nM. Besides, the EC50 in the assay on KB was > 33800 nM. For the same molecule, the figures for the “Selectivity Index” value in assay [2] and in assay [3] were >200 and >98, respectively.

As for `COc1ccc2cc1Oc1ccc(cc1)C[C@H]1c3c(cc(OC)c(O)c3Oc3cc4c(cc3OC)CCN(C)[C@@H]4C2)CCN1C` [HOMOAROMOLINE], the IC50 with Plasmodium falciparum [1] was 173 nM; with Plasmodium falciparum [4], 474 nM. Also, the EC50 in the assay on KB was 10400 nM. Further, the “Selectivity Index” value in assay [2] turned out to be 22; in assay [3] it was 60.

Regarding `COc1ccc2cc1Oc1ccc(cc1)C[C@H]1c3c(cc4c(c3Oc3cc5c(cc3OC)CCN[C@@H]5C2)OCO4)CCN1C`, the IC50 in the assay with Plasmodium falciparum [1] was found to be 79 nM; in the assay with Plasmodium falciparum [4], 219 nM. For the same molecule, the EC50 in the assay with KB was 6600 nM. Moreover, the “Selectivity Index” value in assay [2] worked out at 30; in assay [3], 84.

As to `COc1ccc2cc1Oc1ccc(cc1)C[C@H]1c3cc(c(OC)cc3CCN1C)Oc1c(O)c(OC)cc3c1[C@@H](C2)N(C)CC3`, the concentration for half-maximal inhibition (IC50) in the assay with Plasmodium falciparum [1] amounted to 199 nM; in the assay with Plasmodium falciparum [4], 378 nM. Besides, in the assay on KB, the EC50 is 10700 nM. Besides, the “Selectivity Index” value in assay [2] was found to be 28; in assay [3], 54.

As to `COc1ccc2cc1Oc1ccc(cc1)C[C@H]1c3c(cc(OC)c4c3Oc3cc5c(cc3O4)CCN(C)[C@H]5C2)CCN1C` [ISOTRILOBINE], the IC50 with Plasmodium falciparum [1] was determined as 388 nM; in the assay on Plasmodium falciparum [4] it was 788 nM. Further, the EC50 in the assay with KB turned out to be 24000 nM. Besides, the “Selectivity Index” value is given as 30 in assay [2] and 62 in assay [3].

Regarding `COc1cc2c3cc1Oc1c(O)c(OC)cc4c1[C@H](Cc1ccc(cc1)Oc1cc(ccc1O)C[C@H]3N(C)CC2)N(C)CC4`, the IC50 with Plasmodium falciparum [1] worked out at 446 nM; in the assay on Plasmodium falciparum [4], 1400 nM. Moreover, the EC50 with KB was 14800 nM. Moreover, the “Selectivity Index” value in assay [2] came to 11; in assay [3], 33.

`COc1cc2c3c4c1Oc1cc5c(cc1O4)[C@H](Cc1ccc(O)c(c1)Oc1ccc(cc1)C[C@@H]3NCC2)N(C)CC5`: the IC50 was 48 nM in the assay on Plasmodium falciparum [1] and 281 nM in the assay on Plasmodium falciparum [4]. Further, in the assay on KB, the EC50 is 3800 nM. Moreover, the results for the “Selectivity Index” value in assay [2] and in assay [3] were 14 and 79, respectively.

Consider `COc1ccc2cc1Oc1ccc(cc1)C[C@H]1c3c(cc(OC)c(O)c3Oc3cc4c(cc3OC)CCN(C)[C@H]4C2)CCN1C`, for which the concentration for half-maximal inhibition (IC50) in the assay on Plasmodium falciparum [1] amounted to 48 nM; in the assay with Plasmodium falciparum [4] it was 67 nM. Also, in the assay with KB, the EC50 turned out to be 3620 nM. For the same molecule, the results for the “Selectivity Index” value in assay [2] and in assay [3] were 54 and 76, respectively.
